# ChEMBL document CHEMBL1134346, “Labeling and evaluation of N-[11C]methylated quinoline-2-carboxamides as potential radioligands for visualization of peripheral benzodiazepine receptors” (J Med Chem, 2001)
# How the values were obtained:
# Rattus norvegicus [1] = organism: Rattus norvegicus; experiment: Tissue (cerebellum) distribution in Albino male CD rats after 5 minutes expressed as percent of injected dose per gram of organ.; type: ADME, organism-based; details: in vivo
# How it was run: (§1)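 Radioligand given in saline into tail vein of male albino CD rats (225-250 g); 100-200 µCi per animal, 1-2 Ci/µmol at injection depending on radioligand. Three rats per time point were decapitated under light ether anaesthesia. Blood, plasma, brain regions and washed organs were weighed and gamma-counted. Uptake is %I.D./g tissue, mean ± SD.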
# Rattus norvegicus [2] = organism: Rattus norvegicus; experiment: Tissue (blood) distribution in Albino male CD rats after 15 minutes expressed as percent of injected dose per gram of organ.; type: ADME, organism-based; details: in vivo, 0.25 h; how it was run: as §1
# Rattus norvegicus [3] = organism: Rattus norvegicus; experiment: Tissue (adrenal gland) distribution in Albino male CD rats after 60 minutes expressed as percent of injected dose per gram of organ.; type: ADME, organism-based; details: in vivo, 1 h; how it was run: as §1
# Rattus norvegicus [4] = organism: Rattus norvegicus; experiment: Tissue (heart) distribution in Albino male CD rats after 60 minutes expressed as percent of injected dose per gram of organ.; type: ADME, organism-based; details: in vivo, 1 h; how it was run: as §1
# Rattus norvegicus [5] = organism: Rattus norvegicus; experiment: Tissue (kidney) distribution in Albino male CD rats after 5 minutes expressed as percent of injected dose per gram of organ.; type: ADME, organism-based; details: in vivo; how it was run: as §1
# Rattus norvegicus [6] = organism: Rattus norvegicus; experiment: Tissue (adrenal gland) distribution in Albino male CD rats after 5 minutes expressed as percent of injected dose per gram of organ.; type: ADME, organism-based; details: in vivo; how it was run: as §1
# Rattus norvegicus [7] = organism: Rattus norvegicus; experiment: Tissue (spleen) distribution in Albino male CD rats after 15 minutes expressed as percent of injected dose per gram of organ.; type: ADME, organism-based; details: in vivo, 0.25 h
# Rattus norvegicus [8] = organism: Rattus norvegicus; experiment: Tissue (cerebellum) distribution in Albino male CD rats after 90 minutes expressed as percent of injected dose per gram of organ.; type: ADME, organism-based; details: in vivo, 1.5 h; how it was run: as §1
# Rattus norvegicus [9] = organism: Rattus norvegicus; experiment: Tissue (testicle) distribution in Albino male CD rats after 60 minutes expressed as percent of injected dose per gram of organ.; type: ADME, organism-based; details: in vivo, 1 h
# How it was run: (§2)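 Male albino CD rats (225-250 g) received the 11C-labelled radioligand in saline by tail-vein injection. Three rats per time point were decapitated under light ether anaesthesia at 5, 15, 30, 60 or 90 min. Blood was collected heparinized and plasma separated by centrifugation. The pituitary was dissected from the brain. Lung, liver (three-lobe pieces) and right deltoid muscle were sampled, washed in cold saline, gamma-counted and weighed. Results are %I.D./g.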
# Rattus norvegicus [10] = organism: Rattus norvegicus; experiment: Tissue (kidney) concentration of radioactivity at 30 min post-injection into Albino male CD rats with vehicle.; type: ADME, organism-based; details: in vivo, 0.5 h
# How it was run: (§3)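 Separate groups of five rats received tail-vein PK 11195 (1.4-1.6 mg; 5 mg/kg) in 30 µL DMSO:EtOH 1:1, or vehicle alone, immediately before iv radioligand (90-170 µCi in saline, 0.9-1 Ci/µmol). Rats were decapitated at 30 min and tissues gamma-counted; values are %I.D./g.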
# Rattus norvegicus [11] = organism: Rattus norvegicus; experiment: Tissue (intestine) distribution in Albino male CD rats after 5 minutes expressed as percent of injected dose per gram of organ.; type: ADME, organism-based; details: in vivo; how it was run: as §1
# Rattus norvegicus [12] = organism: Rattus norvegicus; experiment: Tissue (heart) distribution in Albino male CD rats after 5 minutes expressed as percent of injected dose per gram of organ.; type: ADME, organism-based; details: in vivo; how it was run: as §1
# Rattus norvegicus [13] = organism: Rattus norvegicus; experiment: Tissue (pituitary) distribution in Albino male CD rats after 90 minutes expressed as percent of injected dose per gram of organ.; type: ADME, organism-based, Pituitary gland; details: in vivo, 1.5 h; how it was run: as §2
# Rattus norvegicus [14] = organism: Rattus norvegicus; experiment: Tissue (pituitary) distribution in Albino male CD rats after 15 minutes expressed as percent of injected dose per gram of organ.; type: ADME, organism-based, Pituitary gland; details: in vivo, 0.25 h; how it was run: as §2
# Rattus norvegicus [15] = organism: Rattus norvegicus; experiment: Tissue (heart) distribution in Albino male CD rats after 90 minutes expressed as percent of injected dose per gram of organ.; type: ADME, organism-based; details: in vivo, 1.5 h; how it was run: as §1
# Rattus norvegicus [16] = organism: Rattus norvegicus; experiment: Tissue (cortex) distribution in Albino male CD rats after 15 minutes expressed as percent of injected dose per gram of organ.; type: ADME, organism-based; details: in vivo, 0.25 h; how it was run: as §1
# Rattus norvegicus [17] = organism: Rattus norvegicus; experiment: Tissue (plasma) distribution in Albino male CD rats after 60 minutes expressed as percent of injected dose per gram of organ.; type: ADME, organism-based; details: in vivo, 1 h; how it was run: as §2
# Rattus norvegicus [18] = organism: Rattus norvegicus; experiment: Tissue (blood) distribution in Albino male CD rats after 60 minutes expressed as percent of injected dose per gram of organ.; type: ADME, organism-based; details: in vivo, 1 h; how it was run: as §1
# [19] = biological target: Translocator protein (Rattus norvegicus) (UniProt P16257); experiment: Tissue (kidney) concentration of radioactivity at 30 min post-injection into Albino male CD rats after pretreatment with cold PK 11195.; type: functional, tissue-based; how it was run: as §3
# [20] = biological target: Translocator protein (Rattus norvegicus) (UniProt P16257); experiment: Tissue (cortex) concentration of radioactivity at 30 min post-injection into Albino male CD rats after pretreatment with cold PK 11195.; type: functional; how it was run: as §3
# Rattus norvegicus [21] = organism: Rattus norvegicus; experiment: Tissue (plasma) distribution in Albino male CD rats after 90 minutes expressed as percent of injected dose per gram of organ.; type: ADME, organism-based; details: in vivo, 1.5 h; how it was run: as §2
# Rattus norvegicus [22] = organism: Rattus norvegicus; experiment: Tissue (adrenal gland) distribution in Albino male CD rats after 90 minutes expressed as percent of injected dose per gram of organ.; type: ADME, organism-based; details: in vivo, 1.5 h; how it was run: as §1
# Rattus norvegicus [23] = organism: Rattus norvegicus; experiment: Tissue (kidney) distribution in Albino male CD rats after 30 minutes expressed as percent of injected dose per gram of organ.; type: ADME, organism-based; details: in vivo, 0.5 h; how it was run: as §1
# Rattus norvegicus [24] = organism: Rattus norvegicus; experiment: Tissue (spleen) distribution in Albino male CD rats after 60 minutes expressed as percent of injected dose per gram of organ.; type: ADME, organism-based; details: in vivo, 1 h
# Rattus norvegicus [25] = organism: Rattus norvegicus; experiment: Tissue (heart) distribution in Albino male CD rats after 30 minutes expressed as percent of injected dose per gram of organ.; type: ADME, organism-based; details: in vivo, 0.5 h; how it was run: as §1
# Rattus norvegicus [26] = organism: Rattus norvegicus; experiment: Tissue (testicle) distribution in Albino male CD rats after 90 minutes expressed as percent of injected dose per gram of organ.; type: ADME, organism-based; details: in vivo, 1.5 h
# Rattus norvegicus [27] = organism: Rattus norvegicus; experiment: Tissue (testicle) distribution in Albino male CD rats after 5 minutes expressed as percent of injected dose per gram of organ.; type: ADME, organism-based; details: in vivo; how it was run: as §2
# Rattus norvegicus [28] = organism: Rattus norvegicus; experiment: Tissue (cortex) distribution in Albino male CD rats after 30 minutes expressed as percent of injected dose per gram of organ.; type: ADME, organism-based; details: in vivo, 0.5 h; how it was run: as §1
# Rattus norvegicus [29] = organism: Rattus norvegicus; experiment: Tissue (spleen) distribution in Albino male CD rats after 5 minutes expressed as percent of injected dose per gram of organ.; type: ADME, organism-based; details: in vivo; how it was run: as §2
# Rattus norvegicus [30] = organism: Rattus norvegicus; experiment: Tissue (liver) distribution in Albino male CD rats after 5 minutes expressed as percent of injected dose per gram of organ.; type: ADME, organism-based; details: in vivo; how it was run: as §2
# Rattus norvegicus [31] = organism: Rattus norvegicus; experiment: Tissue (heart) distribution in Albino male CD rats after 15 minutes expressed as percent of injected dose per gram of organ.; type: ADME, organism-based; details: in vivo, 0.25 h; how it was run: as §1
# Rattus norvegicus [32] = organism: Rattus norvegicus; experiment: Tissue (liver) distribution in Albino male CD rats after 15 minutes expressed as percent of injected dose per gram of organ.; type: ADME, organism-based; details: in vivo, 0.25 h; how it was run: as §1
# [33] = biological target: Translocator protein (Rattus norvegicus) (UniProt P16257); experiment: Tissue (lung) concentration of radioactivity at 30 min post-injection into Albino male CD rats after pretreatment with cold PK 11195.; type: functional
# How it was run: (§4)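 Blocking study in male albino CD rats, five per group. Immediately before the 11C radioligand (in saline, i.v. tail vein), rats received 30 µL tail-vein PK 11195 (5 mg/kg; 1.4-1.6 mg) in DMSO:EtOH 1:1, or vehicle. Rats were decapitated at 30 min. Tissues were dissected, washed, gamma-counted and weighed as in the biodistribution study. Results are %I.D./g.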
# Rattus norvegicus [34] = organism: Rattus norvegicus; experiment: Tissue (lung) distribution in Albino male CD rats after 90 minutes expressed as percent of injected dose per gram of organ.; type: ADME, organism-based; details: in vivo, 1.5 h; how it was run: as §2
# Rattus norvegicus [35] = organism: Rattus norvegicus; experiment: Tissue (muscle) distribution in Albino male CD rats after 30 minutes expressed as percent of injected dose per gram of organ.; type: ADME, organism-based; details: in vivo, 0.5 h; how it was run: as §2
# Rattus norvegicus [36] = organism: Rattus norvegicus; experiment: Tissue (cortex) concentration of radioactivity at 30 min post-injection into Albino male CD rats with vehicle.; type: ADME, organism-based; details: in vivo, 0.5 h; how it was run: as §3
# Rattus norvegicus [37] = organism: Rattus norvegicus; experiment: Tissue (blood) distribution in Albino male CD rats after 30 minutes expressed as percent of injected dose per gram of organ.; type: ADME, organism-based; details: in vivo, 0.5 h; how it was run: as §1
# Rattus norvegicus [38] = organism: Rattus norvegicus; experiment: Tissue (pituitary) distribution in Albino male CD rats after 5 minutes expressed as percent of injected dose per gram of organ.; type: ADME, organism-based, Pituitary gland; details: in vivo; how it was run: as §2
# Rattus norvegicus [39] = organism: Rattus norvegicus; experiment: Tissue (cerebellum) distribution in Albino male CD rats after 60 minutes expressed as percent of injected dose per gram of organ.; type: ADME, organism-based; details: in vivo, 1 h; how it was run: as §1
# Rattus norvegicus [40] = organism: Rattus norvegicus; experiment: Tissue (pituitary) concentration of radioactivity at 30 min post-injection into Albino male CD rats with vehicle.; type: ADME, organism-based, Pituitary gland; details: in vivo, 0.5 h; how it was run: as §4
# Chain of Translocator protein (Rattus norvegicus) (P16257 whole entry, looked up): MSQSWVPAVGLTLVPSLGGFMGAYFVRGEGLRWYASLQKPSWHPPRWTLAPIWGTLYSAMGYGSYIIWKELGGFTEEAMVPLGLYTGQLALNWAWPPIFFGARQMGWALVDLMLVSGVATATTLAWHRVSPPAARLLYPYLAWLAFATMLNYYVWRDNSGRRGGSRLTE
smiles,measurement,setting,value
CCC(C)N(C)C(=O)c1nc2ccccc2c(-c2ccccc2)c1C (stereo not given),I.D./g,Rattus norvegicus [1],0.13%
same,I.D./g,Rattus norvegicus [2],0.08%
same,I.D./g,Rattus norvegicus [3],2.27%
same,I.D./g,Rattus norvegicus [4],1.26%
same,I.D./g,Rattus norvegicus [5],0.59%
same,I.D./g,Rattus norvegicus [6],1.32%
same,I.D./g,Rattus norvegicus [7],0.92%
same,I.D./g,Rattus norvegicus [8],0.04%
same,I.D./g,Rattus norvegicus [9],0.09%
same,I.D./g,Rattus norvegicus [10],0.45%
same,I.D./g,Rattus norvegicus [11],0.25%
same,I.D./g,Rattus norvegicus [12],0.86%
same,I.D./g,Rattus norvegicus [13],0.2%
same,I.D./g,Rattus norvegicus [14],0.2%
same,I.D./g,Rattus norvegicus [15],1.23%
same,I.D./g,Rattus norvegicus [16],0.07%
same,I.D./g,Rattus norvegicus [17],0.03%
same,I.D./g,Rattus norvegicus [18],0.03%
same,I.D./g,[19],< 0.16%
same,I.D./g,[20],> 0.04%
same,I.D./g,Rattus norvegicus [21],0.02%
same,I.D./g,Rattus norvegicus [22],1.8%
same,I.D./g,Rattus norvegicus [23],0.77%
same,I.D./g,Rattus norvegicus [24],1.25%
same,I.D./g,Rattus norvegicus [25],1.21%
same,I.D./g,Rattus norvegicus [26],0.08%
same,I.D./g,Rattus norvegicus [27],0.06%
same,I.D./g,Rattus norvegicus [28],0.07%
same,I.D./g,Rattus norvegicus [29],0.5%
same,I.D./g,Rattus norvegicus [30],0.64%
same,I.D./g,Rattus norvegicus [31],0.8%
same,I.D./g,Rattus norvegicus [32],0.5%
same,I.D./g,[33],< 0.14%
same,I.D./g,Rattus norvegicus [34],1.27%
same,I.D./g,Rattus norvegicus [35],0.16%
same,I.D./g,Rattus norvegicus [36],0.05%
same,I.D./g,Rattus norvegicus [37],0.06%
same,I.D./g,Rattus norvegicus [38],0.22%
same,I.D./g,Rattus norvegicus [39],0.05%
same,I.D./g,Rattus norvegicus [40],0.25%
